Laboratory results reported in ChEMBL document CHEMBL1759840, “2,3-Substituted quinoxalin-6-amine analogs as antiproliferatives: a structure-activity relationship study” (2011).
The source made the active and inactive calls. No cut-off for these calls is given here.

Key:
A549 [1] = assay: Growth inhibition of human A549 cells at 20 uM after 72 hrs by alamar blue assay; type: functional; conditions: A549, 72 h, read-out: GI
How it was run: (§1)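 Single-concentration screen at 20 μM with 72 h exposure across a panel of cancer lines: lung A549, pancreatic AsPC1, colon HT29, breast MDA-MB-231, prostate PC3, ovarian SKOV3 and bone U2OS. Growth inhibition read after 72 h.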

ASPC1 [2] = assay: Growth inhibition of human AsPC1 cells at 20 uM after 72 hrs by alamar blue assay; type: functional; conditions: ASPC1, 72 h, read-out: GI; how it was run: as §1
HT-29 [3] = assay: Growth inhibition of human HT-29 cells at 20 uM after 72 hrs by alamar blue assay; type: functional; conditions: HT-29, 72 h, read-out: GI; how it was run: as §1
MDA-MB-231 [4] = assay: Growth inhibition of human MDA-MB-231 cells at 20 uM after 72 hrs by alamar blue assay; type: functional; conditions: MDA-MB-231, 72 h, read-out: GI; how it was run: as §1
PC-3 [5] = assay: Growth inhibition of human PC3 cells at 20 uM after 72 hrs by alamar blue assay; type: functional; conditions: PC-3, 72 h, read-out: GI; how it was run: as §1
SK-OV-3 [6] = assay: Growth inhibition of human SKOV3 cells at 20 uM after 72 hrs by alamar blue assay; type: functional; conditions: SK-OV-3, 72 h, read-out: GI; how it was run: as §1
U2OS [7] = assay: Growth inhibition of human U2OS cells at 20 uM after 72 hrs by alamar blue assay; type: functional; conditions: read-out: GI; how it was run: as §1
A549 [8] = assay: Growth inhibition of human A549 cells after 72 hrs by alamar blue assay; type: functional; conditions: A549, 72 h
ASPC1 [9] = assay: Growth inhibition of human AsPC1 cells after 72 hrs by alamar blue assay; type: functional; conditions: ASPC1, 72 h
HT-29 [10] = assay: Growth inhibition of human HT-29 cells after 72 hrs by alamar blue assay; type: functional; conditions: HT-29, 72 h
MDA-MB-231 [11] = assay: Growth inhibition of human MDA-MB-231 cells after 72 hrs by alamar blue assay; type: functional; conditions: MDA-MB-231, 72 h
PC-3 [12] = assay: Growth inhibition of human PC3 cells after 72 hrs by alamar blue assay; type: functional; conditions: PC-3, 72 h
SK-OV-3 [13] = assay: Growth inhibition of human SKOV3 cells after 72 hrs by alamar blue assay; type: functional; conditions: SK-OV-3, 72 h
U2OS [14] = assay: Growth inhibition of human U2OS cells after 72 hrs by alamar blue assay; type: functional
MDA-MB-231 [15] = assay: Induction of apoptosis in human MDA-MB-231 cells assessed as increase in caspase 3/7 activity at 20 uM after 1 hr by luminescence assay; type: functional, cell-based
How it was run: (§2)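 Caspase 3/7 induction was followed over time, up to 72 h, in MDA-MB-231 and PC3 cells, with etoposide as positive control.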

PC-3 [16] = assay: Induction of apoptosis in human PC3 cells assessed as increase in caspase 3/7 activity at 20 uM after 1 hr by luminescence assay; type: functional, cell-based; how it was run: as §2
HeLa [17] = assay: Induction of apoptosis in human HeLa cells overexpressing Bad3SA assessed as increase in caspase 3/7 activity at 20 uM after 1 hr by luminescence assay; type: functional, cell-based
HeLa [18] = assay: Induction of apoptosis in human HeLa cells overexpressing Bad3SA assessed as PARP cleavage at 20 uM by Western blotting; type: functional, cell-based
HeLa [19] = assay: Induction of Mcl-1 dependent apoptosis in doxycycline-stimulated human HeLa cells assessed as condensed nuclei for 12 hrs using Hoechst dye; type: functional, cell-based

**Q.** What does the source list for `O=C(Nc1ccc(Br)cc1)Nc1ccc2nc(-c3ccco3)c(-c3ccco3)nc2c1`?
**A.** inhibition of growth at 20 µM (A549 [1]): > 100%; inhibition of growth at 20 µM (ASPC1 [2]): > 100%; inhibition of growth at 20 µM (HT-29 [3]): 88.6%; inhibition of growth at 20 µM (MDA-MB-231 [4]): > 100%; inhibition of growth at 20 µM (PC-3 [5]): > 100%; inhibition of growth at 20 µM (SK-OV-3 [6]): 94.9%; inhibition of growth at 20 µM (U2OS [7]): > 100%; GI50 (A549 [8]): 6.4 µM; GI50 (ASPC1 [9]): 17.3 µM; GI50 (HT-29 [10]): 12.1 µM; GI50 (MDA-MB-231 [11]): 8.4 µM; GI50 (PC-3 [12]): 5.9 µM; GI50 (SK-OV-3 [13]): 16.8 µM; GI50 (U2OS [14]): 10.8 µM; Activity (MDA-MB-231 [15]): Active; Activity (PC-3 [16]): Active; Activity (HeLa [17]): Active; Activity (HeLa [18]): Active; Activity (HeLa [19]): Dose-dependent effect
